Measurements reported in publication PMC6404779 (Nature medicine, 2018).

What was measured:
first site of RAF dimers = conditions: cited from earlier work
BRAF V600E monomer = conditions: cited from earlier work
[1] = test system: second site of RAF dimers; conditions: read-out: IC50 of binding to the second site of RAF dimers; cited from earlier work
[2] = test system: p61 BRAF V600E homodimers (SK-MEL-239 C4); assay: p-ERK Western blot, 1 hr drug treatment; assay type: cell-based
Procedure, shortened: (§1)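 SK-MEL-239 and SK-MEL-239 C4 cells (DMEM, glutamine, antibiotics, 10% FBS) were exposed 1 hr to 0–30,000 nM test compound (0,10,30,100,300,1000,3000,10,000, 30,000 nM). Whole-cell lysates were Western blotted, and p-ERK/total ERK was quantified by densitometry and normalized to untreated cells. IC75 is the concentration giving 75% inhibition on the response curve; 4 independent repeats, mean±s.d.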

[3] = molecular target: RAS-independent BRAF dimers (p61 BRAF) (Homo sapiens, UniProt P15056); assay: RAF dimer immunoprecipitation in 293H; assay type: cell-based; conditions: read-out: IC50 for decrease of dimer levels, p61 BRAF; 1hr; IP/Western blot
Procedure, shortened: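 293H cells carried doxycycline-inducible NRAS Q61K introduced by retrovirus. They were transfected with Lipofectamine 2000 (DNA:reagent 1:3) to co-express V5- and FLAG-tagged full-length BRAF or p61 BRAF pairs. Cells were exposed to increasing test-compound doses for 1 hr, then lysed, and lysates were immunoprecipitated with anti-V5 agarose (1:200). Blots were probed with anti-V5 and anti-FLAG. Pulled-down FLAG and V5 proteins were quantified by densitometry and normalised to untreated cells.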

[4] = test system: Class 3 BRAF mutant heterodimers; assay: RAF dimer immunoprecipitation in 293H cells; assay type: cell-based; conditions: 1hr, increasing doses
[5] = test system: RAF-null MEFs expressing CRAF; assay: ERK signaling in RAF-null MEFs expressing one RAF isoform; assay type: cell-based, Mouse; conditions: 1hr
Procedure, shortened: (§2)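 RAF-less MEFs came from Araflox/lox;Braflox/lox;Craflox/lox;RERT ert/ert MEFs. Doxycycline-inducible wild-type ARAF, BRAF or CRAF was transduced retrovirally without 4-OHT and selected with puromycin/hygromycin. Cells were then infected with Adeno-Cre (MOI 100) and cultured in 1 uM 4-OHT plus 50 ng/ml doxycycline. GFP-positive cells were sorted after 2 weeks. Loss of endogenous RAF and induced expression were confirmed by genomic PCR and Western blot.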

[6] = test system: NRAS Q61R activation of WT RAF dimers (SK-MEL-2); assay: p-ERK Western blot, 1 hr drug treatment; assay type: cell-based; conditions: Homo sapiens, SK-MEL-2, read-out: IC50 for p-ERK in SK-MEL-2 cells
Procedure, shortened: (§3)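 SK-MEL-2 (RPMI, 10% FBS) or primary keratinocytes (Dermal Cell Basal Medium + keratinocyte growth kit) were exposed 1 hr to 0–30,000 nM compound (nine points, 10 to 30,000 nM). Lysates were Western blotted, and p-ERK/total ERK was quantified by densitometry and normalized to untreated cells. IC50 is the concentration giving 50% inhibition on the response curve; n=4, mean±s.d.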

[7] = test system: RAF-null MEFs expressing ARAF; assay: ERK signaling in RAF-null MEFs expressing one RAF isoform; assay type: cell-based, Mouse; conditions: 1hr
Procedure, shortened: as §2

[8] = test system: WT RAS/RAF (primary keratinocytes); assay: p-ERK Western blot, 1 hr drug treatment; assay type: cell-based; conditions: Keratinocyte, read-out: IC50 for p-ERK in keratinocytes
Procedure, shortened: as §3

BRAF G466V PDX tumors = assay: Colorectal cancer PDX model; assay type: in vivo, NSG mice; conditions: Cetuximab 50 mg/kg IP twice weekly, vemurafenib 75 mg/kg BID, PLX8394 50 mg/kg BID
[9] = test system: RAF-null MEFs expressing BRAF; assay: ERK signaling in RAF-null MEFs expressing one RAF isoform; assay type: cell-based, Mouse; conditions: 1hr
Procedure, shortened: as §2

[10] = test system: activated CRAF homodimers; assay: ERK signaling in SKBR3 cells ectopically expressing RAF proteins; assay type: cell-based; conditions: 1hr
Procedure, shortened: (§4)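 SKBR3 cells (DMEM/F12 + 10% FBS) were transfected the day after seeding (Lipofectamine 2000, DNA:lipid 1:3) with plasmids for the indicated RAF proteins or empty pcDNA3. After 24 h, RAF-transfected cells got 1 uM lapatinib to suppress endogenous RAF activity; vector cells got DMSO. Test compound was then added at increasing doses for 1 hr. Protein expression and phosphorylation were read by Western blot; 3–4 independent repeats.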

CRAF knockout MEF cells = assay: p-MEK/p-ERK in RAF knockout MEF cells; assay type: cell-based, Mouse; conditions: 1hr
Procedure, shortened: (§5)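 Wild-type control MEFs and ARAF, BRAF or CRAF knockout MEFs (from a conditional RAF knockout line) were exposed 1 hr to increasing test compound concentrations. Western blot measured p-MEK, MEK, p-ERK and ERK. p-MEK/MEK and p-ERK/ERK were quantified by densitometry, normalized to untreated cells and plotted as response curves (mean±s.d.). Cellular experiments were repeated at least three times.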

[11] = test system: A375 cells with overexpression of BRAF V600E; assay: A375 xenograft with doxycycline-induced BRAF V600E overexpression; assay type: in vivo, nude mice; conditions: vemurafenib 75mg/kg BID, PLX8394 50mg/kg BID
Procedure, shortened: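 A375 cells carrying a retroviral tet-regulated BRAF V600E or NRAS Q61K construct (kept in 50 ug/ml hygromycin and 0.2 ug/ml puromycin). 5 million cells were injected s.c. into nude mice fed doxycycline food. At 100 mm3, mice stayed on doxycycline food and received vehicle, reference RAF inhibitor 75 mg/kg BID or test compound 50 mg/kg BID. Tumour size was tracked (n=5; mean±s.d.; two-tailed unpaired t-test).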

[12] = test system: Class 1 (BRAF V600 mutants) monomers (A375, SK-MEL-239 and MDST-8); assay: ERK signaling in a panel of cell lines, 1 hour; assay type: cell-based
BRAF V600E monomers = assay: ERK signaling in SKBR3 cells ectopically expressing RAF proteins; assay type: cell-based; conditions: 1hr
Procedure, shortened: as §4

[13] = test system: HeLa cells (WT RAS and RAF) with CRAF overexpression; assay: ERK signaling in HeLa cells stably expressing RAF; assay type: cell-based; conditions: 1hr
BRAF knockout MEF cells = assay: p-MEK/p-ERK in RAF knockout MEF cells; assay type: cell-based, Mouse; conditions: 1hr
Procedure, shortened: as §5

A375 Xenograft tumors = assay: ERK pathway inhibition in A375 xenograft tumors after a single dose; assay type: in vivo, Mice; conditions: single dose of 50mg/kg
[14] = test system: RAS-dependent ARAF homo-or heterodimers; assay: RAF dimer immunoprecipitation in 293H; assay type: cell-based; conditions: 1hr
p61 WT BRAF dimers = assay: ERK signaling in SKBR3 cells ectopically expressing RAF proteins; assay type: cell-based; conditions: 1hr
Procedure, shortened: as §4

p61 BRAF V600E dimers = assay: as above; assay type: cell-based; conditions: 1hr
Procedure, shortened: as §4

[15] = Tolerability in nude mice; assay type: in vivo; conditions: doses up to 100mg/kg daily
[16] = test system: HeLa cells (WT RAS and RAF) with BRAF overexpression; assay: ERK signaling in HeLa cells stably expressing RAF; assay type: cell-based; conditions: 1hr
[17] = test system: Class 3 mutants (H508 and H1666); assay: ERK signaling in a panel of cell lines, 1 hour; assay type: cell-based
[18] = test system: BRAF K601E CRC PDX tumors; assay: Colorectal cancer PDX model; assay type: in vivo, NSG mice; conditions: vemurafenib 75mg/kg BID, PLX8394 50mg/kg BID
ARAF knockout MEF cells = assay: p-MEK/p-ERK in RAF knockout MEF cells; assay type: cell-based, Mouse; conditions: 1hr
Procedure, shortened: as §5

[19] = molecular target: RAS-dependent full length BRAF/BRAF dimers (Homo sapiens, UniProt P15056); assay: RAF dimer immunoprecipitation in 293H; assay type: cell-based
[20] = test system: BRAF V600E monomers (SK-MEL-239); assay: p-ERK Western blot, 1 hr drug treatment; assay type: cell-based; conditions: p-ERK/total ERK by densitometry, calculated from the curves in Figure 1
Procedure, shortened: as §1

BRAF/CRAF dimers = BRAF/CRAF dimers (Homo sapiens, UniProt P04049); assay: RAF dimer immunoprecipitation in 293H; assay type: cell-based
Procedure, shortened: (§6)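 293H cells with inducible NRAS Q61K co-expressed V5- and FLAG-tagged pairs: BRAF/BRAF, p61 BRAF/p61 BRAF, CRAF-V5/BRAF-FLAG, catC-V5/p61 BRAF-FLAG, CRAF/CRAF or catC/catC. Cells were exposed 1 hr to increasing test compound concentrations, and lysates were immunoprecipitated with anti-V5 agarose. Blots were probed with anti-V5/anti-FLAG. Pulled-down tagged proteins were quantified by densitometry, normalized to untreated cells and plotted as response curves; 3 independent repeats.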

[21] = test system: WT RAF driven by either WT or mutant RAS (A549, SK-MEL-285, BEAS-2B and melanocytes); assay: ERK signaling in a panel of cell lines, 1 hour; assay type: cell-based
Procedure, shortened: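 Cells cultured as follows: SK-MEL-285 in RPMI with 10% FBS; BEAS-2B in BEBM medium; primary melanocytes in Dermal cell basal medium with melanocyte growth kit; A549 in DMEM with glutamine, antibiotics and 10% FBS. Pathway status read by Western blot for p-MEK1/2, p-ERK1/2, MEK1/2 and ERK1/2 (primary 1:1,000; HRP secondary 1:5,000). Cellular experiments repeated at least three times.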

[22] = molecular target: RAS-dependent full length CRAF dimers (Homo sapiens, UniProt P04049); assay: RAF dimer immunoprecipitation in 293H; assay type: cell-based; conditions: concentrations as high as 10uM
Procedure, shortened: as §6

[23] = test system: RAS-independent truncated CRAF (Cat C) homodimers; assay: RAF dimer immunoprecipitation in 293H; assay type: cell-based; conditions: concentrations as high as 10uM
Procedure, shortened: as §6

[24] = test system: Class 2 BRAF mutants (SK-MEL-239 C4, SK-MEL-246, JVM-3, and 22RV1); assay: ERK signaling in a panel of cell lines, 1 hour; assay type: cell-based
[25] = test system: Class 2 BRAF mutant homodimers; assay: RAF dimer immunoprecipitation in 293H cells; assay type: cell-based; conditions: 1hr, increasing doses
[26] = PLX8394 concentration in tumor samples; assay type: in vivo, Mice; conditions: single dose of 50mg/kg (i.p.), A375 xenograft tumor tissue
Procedure, shortened: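 Melanoma xenograft tumours were collected at several time points after a single 50 mg/kg dose. Fresh tissue (50–150 mg) was snap-frozen in an ethanol–dry ice bath, homogenised and protein-precipitated. Samples were quantified by LC-MS/MS with an internal standard and a 15–50000 ng/mL calibration range. Standards were made by spiking untreated homogenate, and QC samples spanned the range.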

Chain of RAS-dependent full length CRAF dimers (P04049 whole entry): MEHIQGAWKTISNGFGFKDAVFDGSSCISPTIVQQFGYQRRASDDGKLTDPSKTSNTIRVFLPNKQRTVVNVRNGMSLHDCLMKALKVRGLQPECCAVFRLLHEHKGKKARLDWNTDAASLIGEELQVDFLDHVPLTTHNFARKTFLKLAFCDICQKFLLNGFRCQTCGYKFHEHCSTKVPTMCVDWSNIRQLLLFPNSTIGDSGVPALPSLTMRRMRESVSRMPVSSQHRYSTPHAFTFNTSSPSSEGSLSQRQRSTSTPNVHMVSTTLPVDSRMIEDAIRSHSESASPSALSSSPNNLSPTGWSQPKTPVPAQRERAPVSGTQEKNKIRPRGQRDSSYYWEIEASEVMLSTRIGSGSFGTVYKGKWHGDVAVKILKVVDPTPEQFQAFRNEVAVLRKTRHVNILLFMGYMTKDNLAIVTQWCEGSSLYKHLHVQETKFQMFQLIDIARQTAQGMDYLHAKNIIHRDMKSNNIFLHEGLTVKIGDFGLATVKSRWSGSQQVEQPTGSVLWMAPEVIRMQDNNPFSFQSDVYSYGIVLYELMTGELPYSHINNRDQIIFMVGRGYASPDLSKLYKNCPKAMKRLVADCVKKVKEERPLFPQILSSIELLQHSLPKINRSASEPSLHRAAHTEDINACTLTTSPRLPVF
Chain of RAS-dependent full length CRAF dimers (P04049 whole entry): as above
Chain of BRAF/CRAF dimers (P04049 whole entry): as above

Compound: COC(=O)N[C@@H](C)CNc1nccc(-c2cn(C(C)C)nc2-c2cc(Cl)cc(NS(C)(=O)=O)c2F)n1 [encorafenib]
- time the drug remains bound to the other site after washout (first site of RAF dimers; cells pretreated 1 hour, washed out): up to 24 hours
- IC50 (first site of RAF dimers; read-out: IC50 of binding to first site of RAF dimers): 14 nM
- off-rate from BRAF V600E monomers (BRAF V600E monomer): > 24 h
- IC50 (BRAF V600E monomer; read-out: IC50 of binding to the BRAF V600E monomer): 14 nM
- IC50 [1]: 287 nM

Compound: O=C(c1c(F)ccc(NS(=O)(=O)N2CC[C@@H](F)C2)c1F)c1c[nH]c2ncc(-c3cnc(C4CC4)nc3)cc12 [PLX8394]
- IC75 of p-ERK in SK-MEL-239 C4 ([2]; 1 hr, p-ERK/total ERK by densitometry, calculated from the curves in Figure 1): 158 nM
- concentration that inhibits p61 dimers ([2]; SK-MEL-239 C4, 1 hr): 100~300 nM
- IC50 [3]: 100 to 300 nM
- disruption of Class 3 BRAF mutant heterodimers [4]: disrupts
- effect on ERK signaling, cells expressing only CRAF [5]: activated
- IC50 [6]: > 20000 nM
- effect on ERK signaling, cells expressing only ARAF [7]: activated
- IC50 [8]: > 20000 nM
- response of ERK signaling and tumor growth (BRAF G466V PDX tumors): insensitive
- effect on ERK signaling, cells expressing only BRAF [9]: inhibited
- effect on ERK signaling in cells with activated CRAF homodimers [10]: activated ERK signaling
- effect on ERK signaling, CRAF-knockout (CRAF knockout MEF cells): inhibited signaling
- response of ERK signaling and tumor growth, BRAF V600E amplified [11]: sensitive
- concentrations inhibiting ERK signaling driven by Class 1 monomers [12]: 30 to 100 nM
- doses required to inhibit BRAF V600E monomers (BRAF V600E monomers): 30 to 100 nM
- effect on ERK signaling, CRAF overexpression [13]: activated the pathway
- effect on ERK signaling, BRAF knocked out (BRAF knockout MEF cells): induced ERK signaling
- time of maximum inhibition of signaling after dosing (A375 Xenograft tumors): 2 to 7 h
- time of return of signaling to baseline (A375 Xenograft tumors): ≤ 24 h
- disruption of ARAF homo- or heterodimers [14]: didn’t disrupt
- doses required to inhibit p61 WT BRAF dimers (p61 WT BRAF dimers): 300 to 1000 nM
- doses required to inhibit p61 BRAF V600E dimers (p61 BRAF V600E dimers): 100 to 300 nM
- tolerability [15]: well tolerated
- effect on ERK signaling, BRAF overexpression [16]: sensitized ERK signaling to inhibition
- concentrations inhibiting Class 3 mutants driven signaling [17]: 1 to 10 µM
- tumor growth response, single RAF inhibitor [18]: partially inhibited
- effect on ERK signaling, ARAF knockout (ARAF knockout MEF cells): minimal effects
- IC50 [19]: 100 to 300 nM
- time to reduction in BRAF-containing dimers after drug treatment ([19]; 1uM, 293H cells): ≤ 15 min
- IC75 of p-ERK in SK-MEL-239 [20]: 39 nM
- IC50 (BRAF/CRAF dimers): 100 to 300 nM
- effect on ERK signaling in cells with WT RAF [21]: almost no effect on ERK signaling or caused slight activation
- effect on full length CRAF dimer levels [22]: no effect
- effect on truncated CRAF (Cat C) homodimer levels [23]: no effect
- concentrations inhibiting ERK signaling in cells expressing Class 2 BRAF mutants [24]: 100 to 1000 nM
- disruption of Class 2 BRAF mutant homodimers [25]: disrupts
- time of highest drug concentrations in melanoma xenografts [26]: 7 h
